# Assay results pooled from the literature.
# Protocols differ between the studies behind these lines.
# Read-out: cell growth or viability
Structure (SMILES),cell line,method,time,IC50 [µM]
CCOc1cc2ncc(C#N)c(Nc3ccc(OCc4ccccn4)c(Cl)c3)c2cc1NC(=O)/C=C/CN(C)C,HCC1419,ATP luminescence,,0.014
CC(C)c1cccc(C(C)C)c1N=C1C(=O)N(Cc2cccc(Cl)c2)c2ccccc21,L02,MTT,48 h,72.5
Nc1ccccc1NC(=O)c1ccc(Cn2cnc3c(Nc4ccc(Cl)cc4)ncnc32)cc1,NALM-6,MTT,72 h,1.55
C=C1C[C@@]23CC[C@H]4[C@@](C)(CCC[C@@]4(C)C(=O)O)[C@@H]2CC[C@@H]1C3,MOLT-3,XTT,75 h,116
CC1=CC(=O)C(C(C)C)=CC1=O,PANC-1,SRB,48 h,8.9
CC(C)(C)c1cnc(CSc2cnc(NC(=O)C3CCN(C(=O)CCCCCCCN4Cc5cc6c(cc5C4)C(=O)N(C4CCC(=O)NC4=O)C6=O)CC3)s2)o1 (stereo not drawn),NALM-6,MTT,,0.0234
Cc1nc(Nc2ncc(C(=O)Nc3c(C)cccc3Cl)s2)cc(N2CC[C@H](O)C2)n1,REH,ATP luminescence,72 h,> 10
Cc1cccc(N=C2C(=O)N(Cc3cccc(Cl)c3)c3ccccc32)c1,L02,MTT,48 h,25.8
Nc1ccccc1NC(=O)c1ccc(Cn2cnc3c(Nc4ccc(Br)cc4F)ncnc32)cc1,NALM-6,MTT,72 h,1.54
Cc1ncsc1-c1ccc([C@H](C)NC(=O)[C@@H]2C[C@@H](O)CN2C(=O)[C@@H](NC(=O)CN2CCN(c3cc(-c4ccccc4O)nnc3N)CC2)C(C)(C)C)cc1,NCI-H1944,ATP luminescence,7 days,0.215
O=C1C(=Nc2ccc(Cl)cc2)c2ccccc2N1Cc1cccc(Cl)c1,L02,MTT,48 h,32
CC1=CC(=O)c2ccccc2C1=O,MOLT-3,XTT,,10.3
C(=N\Nc1cc(N/N=C/c2ccc3ccccc3n2)nc(-c2ccccc2)n1)/c1ccc2ccccc2n1,L02,MTT,48 h,> 100
COc1cc([C@@H]2c3cc4c(cc3[C@@H](O[C@@H]3O[C@@H]5CO[C@@H](C)O[C@H]5[C@H](O)[C@H]3O)[C@H]3COC(=O)[C@H]23)OCO4)cc(OC)c1O,MOLT-3,XTT,75 h,0.078
COc1ccc(Nc2ncnc3c2ncn3Cc2ccc(C(=O)NO)cc2)cc1,NALM-6,MTT,72 h,2.01
O=C1Nc2ccccc2C1=Nc1ccc(Cl)cc1,L02,MTT,48 h,28.4
COc1ccc(Nc2ncnc3c2ncn3Cc2ccc(C(=O)Nc3ccccc3N)cc2)cc1,NALM-6,MTT,72 h,7.81
Nc1nnc(-c2ccccc2O)cc1N1CC2CCC(C1)N2c1ccnc(F)c1,NCI-H1944,ATP luminescence,7 days,> 1
CC(C)c1cccc(C(C)C)c1N=C1C(=O)N(Cc2ccccc2)c2ccccc21,L02,MTT,48 h,59
COc1cccc2c1C(=O)c1c(O)c3c(c(O)c1C2=O)C[C@@](O)(C(=O)CO)C[C@@H]3O[C@H]1C[C@H](N)[C@H](O)[C@H](C)O1,MOLT-3,XTT,75 h,0.046
O=C1C(=Nc2ccc(Cl)cc2Br)c2ccccc2N1Cc1ccc(Br)cc1,L02,MTT,48 h,7.75
CS(=O)(=O)CCNCc1ccc(-c2ccc3ncnc(Nc4ccc(OCc5cccc(F)c5)c(Cl)c4)c3c2)o1,HCC1419,ATP luminescence,,0.0544
C(=N\Nc1cc(N/N=C/c2ccc3ccccc3n2)ncn1)/c1ccc2ccccc2n1,L02,MTT,48 h,> 100
O=C(CCc1ccc(Cl)cc1)N1C(=O)C(=Nc2ccc(Cl)cc2Br)c2ccccc21,L02,MTT,48 h,> 100
